Hits are enriched below; roughly 1.9% of the tested compounds scored in any of these assays.
Runt-CBFb FRET: blocks binding of human RUNX1 Runt domain to CBFb. Q01196+Q13951. Cerulean-Runt/Venus-CBFb FRET ratio 530/480, 1 h. inhibition, % at 20 µM. 220,000 tested, 0.46% active. AID 1496;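 active means inhibition over about 50% at 20 µM in the single-dose screen, limit read from the data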;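 further: 0% = DMSO wells and 100% = excess unlabeled CBFb competitor control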
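Reagent – Venus-CBFb binding partner, 100 nM · Assay system – Cerulean-tagged RUNX1 Runt domain (FRET donor) fusion protein · Input – 100 nM per protein · Incubation – two 1 h room-temperature incubations shielded from light · Measured by – FRET fluorescence · Medium – Tris buffer pH 7.5 with salts and BSA · Benchmarks – unlabeled CBFb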
HDAC3 inhib: inhibitors of human histone deacetylase 3; O15379; recombinant HDAC3, fluorogenic peptide/trypsin coupled, fluorescence; inhibition, % at 8.3 µM; 320,000 tested, 0.15% active; in the data active means inhibition above about 26%, passing the limit was not always enough; inconclusive means no clear call, values can overlap the other calls
Target sequence (O15379 whole entry, looked up): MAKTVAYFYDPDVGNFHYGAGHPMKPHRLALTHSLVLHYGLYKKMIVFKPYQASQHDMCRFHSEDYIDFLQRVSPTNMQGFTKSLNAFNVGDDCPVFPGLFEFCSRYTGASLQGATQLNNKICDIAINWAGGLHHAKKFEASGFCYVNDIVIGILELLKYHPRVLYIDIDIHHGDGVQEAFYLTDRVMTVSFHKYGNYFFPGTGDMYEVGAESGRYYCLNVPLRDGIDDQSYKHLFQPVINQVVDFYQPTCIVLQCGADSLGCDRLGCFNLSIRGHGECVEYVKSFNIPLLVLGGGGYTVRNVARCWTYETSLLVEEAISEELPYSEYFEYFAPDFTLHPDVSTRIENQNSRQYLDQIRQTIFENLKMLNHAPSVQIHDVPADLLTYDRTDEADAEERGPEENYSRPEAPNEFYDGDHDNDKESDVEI
RanGTP-Imp inh: disruptors of Ran-importin-beta complex formation – biochemical, FRET, CFP-Ran, YFP-importin-beta, homogeneous, primary screen. inhibition, % (concentration not given with the values). 300,000 tested, 1.1% active. cell-free CFP-Ran/YFP-importin-beta FRET ratio;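 active means more than half of the replicate wells show a fall in the fluorescence ratio signal beyond about 16%, limit read from the data, passing the limit was not always enough; inconclusive means exactly half of the replicate wells pass the set limit; inactive means fewer than half of replicates pass the limit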;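 further: 0% = DMSO wells and 100% = Ran loaded with GDP instead of GTP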
LANA-H2A inh: blocks KSHV LANA binding to histone H2A/H2B; Q9QR71; cell-free LANA-H2A/H2B peptide, fluorescence polarization; inhibition, % (concentration not given with the values); 320,000 tested, 0.6% active; AID 2629; in the data active means inhibition mostly above about 10%, no sharp cut-off; inactive means mostly below about 6.7%
Runt-SMMHC FRET: blocks binding of human RUNX1 Runt domain to CBFb-SMMHC; Cerulean-Runt/Venus-CBFb-SMMHC FRET ratio 530/480, 1 h; 220,000 tested, 0.74% active; Q01196+Q13951; AID 1434; inhibition, % at 20 µM;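 active means mean inhibition across duplicate retests at 20 µM reaching about 50%, limit read from the data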;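 further: 0% = DMSO wells and 100% = wells with excess untagged CBFb-SMMHC; inhibitors lower the FRET ratio by blocking Runt binding to CBFb-SMMHC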
CaV13 ICDI inh: Disruptors of the CACNA1D IQ motif to Ca2+-dependent inactivation inhibitor domain association, primary screening, Förster resonance energy transfer in intact living …; HEK cells, CFP/YFP FRET ICDI-IQ, plate reader, 10 min; percent FRET-ratio fall versus neutral wells; inhibition, % at 12.3 µM; 340,000 tested, 0.098% active; AID 743397;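 active means mean replicate inhibition of at least 30% and at least 1% of replicates passing that level; inconclusive means only one of the two criteria is met; inactive means neither criterion is met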;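 further: 0% = median of the neutral control wells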
YIC counter: counter-screen YIC FRET for RanGTP-importin-beta inhibitors | shares compounds with RanGTP-Imp inh | 1,000 tested, 40% active | AID 435026 | Purified YIC probe, intramolecular FRET ratio YFP/CFP | IC50, µM;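 active means fitted half-maximal inhibitory concentration no more than tenfold above the top dose tested; inconclusive means flat fit with 30 to 70% activity, or poor fit; inactive means half-maximal concentration beyond tenfold above the top dose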
Numbers without * were called inactive; ? = inconclusive; nt = no result given.

SMILES | Runt-CBFb FRET | HDAC3 inhib | RanGTP-Imp inh | LANA-H2A inh | Runt-SMMHC FRET | CaV13 ICDI inh | YIC counter
CC1CCCN(C(=O)c2ccc3c(=O)n(Cc4ccc5c(c4)OCO5)c(=S)[nH]c3c2)C1 (stereo not given) | -1 | 6 | ? | 1 | 3 | -5 | nt
CCOC(=O)/C(C#N)=C/c1ccc(N2CCN(C)CC2)cc1 | 10 | 7 | 20* | -1 | 35 | -2 | 16*
O=C(Cc1cc(=O)oc2cc(O)ccc12)N[C@@H](Cc1c[nH]c2ccccc12)C(=O)O | nt | -8 | 21* | 0 | nt | -2 | >50
CN(C)CCCN(C(=O)c1ccc(Br)s1)c1nc2cc3c(cc2s1)OCCO3 | nt | 6 | 22* | 2 | nt | -6 | >50
O=C(Nc1ccccc1)N(C1=NCCCCS1)c1cccc2ccccc12 | -2 | 5 | -2 | 7 | 0 | 5 | nt
C=CCN(CC=C)C(=O)c1cccc(OC2CCN(CC(C)(C)C)CC2)c1 | nt | 2 | ? | -2 | nt | -5 | nt
N#C/C(=C(/O)CSc1ccccn1)c1nc2ccccc2s1 | 7 | 0 | 21* | 1 | -1 | -64 | >50
COc1cc2ccccc2cc1C(=O)NC(=S)Nc1cc(C(=O)O)ccc1C | -6 | nt | -1 | nt | -6 | -3 | nt
CCCC(C)NC(=O)c1ccc(F)cc1 (stereo not given) | 1 | 0 | -2 | 2 | -7 | nt | nt
COc1c2ccccc2nc2ccccc12 | nt | -76 | 41* | 3 | nt | 0 | 14*
Nc1nnc(/C=C/c2ccccc2Cl)s1 | 4 | -7 | 6 | 4 | 0 | 1 | nt
O=C(NC1CC1)c1ccc2c(Cl)c3c(nc2c1)CCCC3 | -4 | nt | 17* | -2 | 0 | 3 | >50
CCOC(=O)[C@]12CCCC=C1N(Cc1ccc(Cl)cc1Cl)C(=O)[C@H](CC(=O)N1CCOCC1)C2 | nt | nt | nt | nt | nt | -6 | nt
O=C(NCc1cccs1)Nc1ccc2c(c1)OCO2 | 1 | 6 | 3 | 2 | -3 | -3 | nt
CC1(C)CC(NC(=O)c2ccc(Cl)cc2Cl)CC(C)(C)N1 | nt | -7 | -3 | -3 | nt | -2 | nt
Cc1ccc(CCN2CC(C(=O)NC3CCCC3)CC2=O)cc1 (stereo not given) | 0 | 2 | 1 | -16 | -2 | nt | nt
COc1ccc(C2NC(=S)NC3=C2CCCC3=C2SCCS2)cc1 (stereo not given) | -5 | ? | 18* | 2 | -2 | -7 | >50
CC(C)(CO)NC(=O)C(c1ccccc1)c1ccccc1 | 1 | 2 | 1 | 3 | 0 | -11 | nt
COc1ccccc1CN(C)C(=O)c1cccc(S(=O)(=O)N2CCN(Cc3ccccc3)CC2)c1 | nt | 0 | 6 | 3 | nt | -6 | nt
Cc1ccc(NC2(C(F)(F)F)N=C(c3ccccc3)NC2=O)nc1 (stereo not given) | 1 | 0 | -2 | 2 | 1 | -3 | nt
CCOc1ccc(/C=C2\N=C(c3cccs3)OC2=O)cc1OC | 0 | 15 | -1 | -2 | 3 | nt | nt
O=C(O)/C=C/C(=O)Nc1ccc2c(c1)NC(=O)CO2 | 30 | 6 | 34* | 1 | 15 | -5 | >50
Cc1cc(C)c(S(=O)(=O)N(C)CC(N)=O)c(C)c1 | -2 | -9 | 17* | 1 | -6 | -5 | >50
COc1ccc(CCn2c(=N)c(C(=O)NCC3CCCO3)cc3c(=O)n4cccc(C)c4nc32)cc1 (stereo not given) | nt | 7 | 29* | -10 | nt | -9 | 14*
CCC1ON(C(C)C)C2c3nc4ccccc4n3CC12 (stereo not given) | 1 | 0 | 0 | 1 | 2 | -5 | nt
SMILES | Runt-CBFb FRET | HDAC3 inhib | RanGTP-Imp inh | LANA-H2A inh | Runt-SMMHC FRET | CaV13 ICDI inh | YIC counter
COc1ccc(C(=O)CSc2nc(C)cc(=O)[nH]2)cc1 | -1 | 5 | -3 | 0 | -2 | nt | nt
CCCn1cnc2cc(NCc3ccc(Br)cc3)ccc21 | nt | -1 | 19* | -2 | nt | -4 | >50
OCC1(Cc2cccc(Cl)c2)CCCN(Cc2ccc3cc(F)ccc3n2)C1 (stereo not given) | -1 | 6 | 24* | -5 | 0 | -6 | >50
COc1ccc(-c2csc3ncnc(N4CCN(c5ccc(OC)cc5)CC4)c23)cc1 | nt | 8 | 22* | 1 | nt | nt | >50
Oc1csc(Cc2nc(-c3ccc(-c4ccccc4)cc3)cs2)n1 | -14 | -3 | -6 | -2 | -50 | -3 | nt
Cc1ccc(N2CC(=O)N(NC(=O)c3sc4nc(C)cc(C)c4c3N)CC2=O)cc1 | 6 | 1 | 20* | 0 | 8 | -5 | >50
N#Cc1c(C#N)c(SSc2c(C#N)c(C#N)c(N)n2-c2ccccc2)n(-c2ccccc2)c1N | nt | nt | nt | nt | nt | -4 | nt
Clc1ccc(-n2nnnc2-c2cnc3ccccc3c2-c2ccccc2)cc1 | -3 | -1 | -1 | -3 | 5 | -20 | nt
O=C1C=C(Nc2ccc(Cl)cc2Cl)CC(c2ccco2)C1 (stereo not given) | 1 | 12 | 24* | 5 | 3 | -2 | >50
Cc1ccc(NC(=O)Cn2nc(C(F)(F)F)c3c2CCC3)cc1 | 0 | 8 | 22* | -1 | 3 | -8 | >50
CCN1CCN(Cc2ccc(NC(=O)c3ccc(C)c(/C=C/c4cnc(Nc5cc(N6CCNCC6)nc(C)n5)cn4)c3)cc2C(F)(F)F)CC1 | nt | 6 | 31* | -11 | nt | nt | 17*
Cc1ccc2[nH]c3c(c2c1)CN(C(=O)CN1CC(C)OC(C)C1)CC3 (stereo not given) | -82 | 13 | nt | -18 | -101 | -8 | nt
O=C(C1CCCCC1)N1CC(=O)N2CCc3ccccc3C2C1 (stereo not given) | 0 | -2 | 21* | 1 | 3 | nt | >50
CO/N=C\c1cc(C(=O)c2ccc(Cl)cc2Cl)cn1C | 0 | 2 | 32* | -1 | 3 | -3 | >50
CC(NCc1cccs1)C(=O)NC1CCCCC1 (stereo not given) | 0 | -5 | 17* | 0 | 0 | -3 | >50
Cc1c(CC(=O)O)c(=O)oc2c(C)c3occ(-c4ccc(F)cc4)c3cc12 | nt | 1 | 24* | 3 | nt | -5 | >50
COC(=O)c1ccc(OC(=O)c2cccnc2SC)cc1 | nt | 1 | ? | -1 | nt | -3 | nt
N#CC1=C(N)OC2=C(CCc3ccccc32)C1c1ccccc1 (stereo not given) | 35 | -15 | 18* | -1 | 38 | -5 | >50
O=C(NCc1ccco1)c1noc2c1CCCC2 | 6 | -2 | 2 | 1 | 0 | -9 | nt
Cc1oc2cc3oc(=O)c(CCC(=O)NC4CC4)c(C)c3cc2c1C | nt | 1 | 1 | 1 | nt | nt | nt
